Calls of active or inactive are those of the source. No cut-off for these calls is given here.
Columns and labels:
[1] = molecular target: T1, AMP-activated protein kinase, AMPK (Homo sapiens) (UniProt P54646+O43741+P54619+Q9UGJ0+Q9Y478+Q13131+Q9UGI9); experiment: Activation of AMPK in human HepG2 cells assessed as induction of glucose consumption at 10 uM treated over 24 hrs by glucose oxidase method relative to control; assay type: cell-based
Procedure, shortened: (§1)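 HepG2 cells kept in DMEM (25 mM D-glucose) with 10% serum at 37 °C, 5% CO2. At 80-90% confluence the medium was switched to serum-free RPMI-1640 with 11.1 mM glucose and 0.2% BSA. Compounds in DMSO (0.5% v/v vehicle control) were given for 24 h. Medium glucose was read by glucose oxidase; consumption = cell-free blank wells minus cell wells. Student's t test against control.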

[2] = system: HepG2; experiment: Activation of AMPKalpha in human HepG2 cells assessed as ACC phosphorylation at Ser79 residue at 10 uM by Western blot analysis; assay type: cell-based
Procedure, shortened: (§2)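 HepG2 cells were treated at 10 μM and lysed in pH 7.5 Tris buffer containing NaF, β-glycerophosphate, EDTA/EGTA, Triton X-100 and protease inhibitors, then cleared at 10,000 × g for 30 min at 4 °C. Equal lysate volumes were run on 8% SDS-PAGE and transferred to PVDF. Blots were probed for p-AMPKα (Thr172) and p-ACC (Ser79) with HRP secondary antibodies.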

[3] = molecular target: T1, AMP-activated protein kinase, AMPK (Homo sapiens); experiment: Activation of AMPK in human HepG2 cells assessed as induction of glucose consumption at 1 uM treated over 24 hrs by glucose oxidase method relative to control; assay type: cell-based; procedure, shortened: as §1
[4] = system: HepG2; experiment: Induction of AMPKalpha phosphorylation at Thr172 residue in human HepG2 cells at 10 uM by Western blot analysis; assay type: cell-based; procedure, shortened: as §2
[5] = molecular target: T1, AMP-activated protein kinase, AMPK (Homo sapiens); experiment: Activation of AMPK in human HepG2 cells assessed as induction of glucose consumption treated over 24 hrs by glucose oxidase method; assay type: cell-based; procedure, shortened: as §1
[6] = molecular target: T1, AMP-activated protein kinase, AMPK (Homo sapiens); experiment: Activation of AMPK in human HepG2 cells assessed as induction of glucose consumption at 0.1 uM treated over 24 hrs by glucose oxidase method relative to control; assay type: cell-based; procedure, shortened: as §1
[7] = system: Mus musculus; experiment: Hypoglycemic activity in db/db mouse assessed as decrease in blood glucose level at 30 mg/kg, po administered as single dose measured at 3 hrs post last dose (reference value: 0.0 +/- 4.1%); assay type: functional; set-up: scale not given: the % may be the effect or the level left
[8] = system: Mus musculus; experiment: Hypoglycemic activity in db/db mouse assessed as decrease in blood glucose level at 30 mg/kg, po treated for 1 week measured at 3 hrs post last dose (reference value: 0.0 +/- 8.6%); assay type: functional; set-up: scale not given: the % may be the effect or the level left
[9] = system: Mus musculus; experiment: Hypoglycemic activity in db/db mouse assessed as decrease in blood glucose level at 30 mg/kg, po treated for 2 week measured at 3 hrs post last dose (reference value: 0.0 +/- 4.0%); assay type: functional; set-up: scale not given: the % may be the effect or the level left
[10] = system: Mus musculus; experiment: Hypoglycemic activity in db/db mouse assessed as decrease in blood glucose level at 30 mg/kg, po treated for 3 week measured at 3 hrs post last dose (reference value: 0.0 +/- 6.8%); assay type: functional; set-up: scale not given: the % may be the effect or the level left
[11] = system: Mus musculus; experiment: Hypolipemic activity in db/db mouse assessed as total plasma cholesterol level at 30 mg/kg, po treated for 3 consecutive weeks (reference value: 6.05 to 6.98 mM); assay type: functional
[12] = system: Mus musculus; experiment: Toxicity in db/db mouse assessed as increase in body weight at 30 mg/kg, po treated for 1 to 3 weeks measured at 3 hrs post last dose relative to control; assay type: organism-based; conditions: in vivo
[13] = system: Mus musculus; experiment: Hypolipemic activity in db/db mouse assessed as plasma fasting triglyceride level at 30 mg/kg, po treated for 3 consecutive weeks (reference value: 0.70 to 0.97 mM); assay type: functional
[14] = system: Rattus norvegicus; experiment: Clearance in Sprague-Dawley rat at 5 mg/kg, iv by LC/MS/MS analysis; assay type: ADME, organism-based; conditions: in vivo
Procedure, shortened: (§3)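 SD rats, three male and three female. Given iv at 5 mg/kg and intragastric at 20 mg/kg; the oral dose went by gavage in 20% 1,2-propanediol/80% water. Heparinized blood was sampled over 32 h post dose. Plasma was extracted with EtOAc and measured by LC/MS/MS. Non-compartmental analysis gave the PK parameters (n = 6).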

[15] = AUC (0 to infinity) in Sprague-Dawley rat at 5 mg/kg, iv by LC/MS/MS analysis; assay type: ADME, organism-based; set-up: dose 5 mg/kg, route intravenous, time infinity; conditions: in vivo; procedure, shortened: as §3
[16] = Cmax in Sprague-Dawley rat at 20 mg/kg, ig by LC/MS/MS analysis; assay type: ADME, organism-based; set-up: dose 20 mg/kg, route intragastric; conditions: in vivo, po; procedure, shortened: as §3
[17] = Bioavailability in Sprague-Dawley rat at 20 mg/kg, ig by LC/MS/MS analysis; assay type: ADME, organism-based; conditions: in vivo, po; procedure, shortened: as §3
[18] = Tmax in Sprague-Dawley rat at 20 mg/kg, ig by LC/MS/MS analysis; assay type: ADME, organism-based; conditions: in vivo, po; procedure, shortened: as §3
[19] = system: Rattus norvegicus; experiment: Half life in Sprague-Dawley rat at 20 mg/kg, ig by LC/MS/MS analysis; assay type: ADME, organism-based; conditions: in vivo, po; procedure, shortened: as §3
[20] = AUC (0 to infinity) in Sprague-Dawley rat at 20 mg/kg, ig by LC/MS/MS analysis; assay type: ADME, organism-based; set-up: dose 20 mg/kg, route intragastric, time infinity; conditions: in vivo, po; procedure, shortened: as §3
[21] = system: Rattus norvegicus; experiment: Half life in Sprague-Dawley rat at 5 mg/kg, iv by LC/MS/MS analysis; assay type: ADME, organism-based; conditions: in vivo; procedure, shortened: as §3
[22] = AUC (0 to t) in Sprague-Dawley rat at 20 mg/kg, ig by LC/MS/MS analysis; assay type: ADME, organism-based; conditions: in vivo, po; procedure, shortened: as §3
[23] = system: Mus musculus; experiment: Potency index, ratio of test compound to GY3 hypoglycemic activity in db/db mouse assessed as decrease in blood glucose level at 30 mg/kg, po treated for 3 week measured at 3 hrs post last dose; assay type: functional
[24] = system: Rattus norvegicus; experiment: Volume of distribution in Sprague-Dawley rat at 5 mg/kg, iv by LC/MS/MS analysis; assay type: ADME, organism-based; conditions: in vivo; procedure, shortened: as §3
[25] = AUC (0 to t) in Sprague-Dawley rat at 5 mg/kg, iv by LC/MS/MS analysis; assay type: ADME, organism-based; conditions: in vivo; procedure, shortened: as §3
[26] = system: Rattus norvegicus; experiment: Volume of distribution in Sprague-Dawley rat at 20 mg/kg, ig by LC/MS/MS analysis; assay type: ADME, organism-based; conditions: in vivo, po; procedure, shortened: as §3
[27] = system: Rattus norvegicus; experiment: Clearance in Sprague-Dawley rat at 20 mg/kg, ig by LC/MS/MS analysis; assay type: ADME, organism-based; conditions: in vivo, po; procedure, shortened: as §3
[28] = molecular target: T1, AMP-activated protein kinase, AMPK (Homo sapiens); experiment: Activation of AMPK in human HepG2 cells assessed as induction of glucose consumption at 1 mM treated over 24 hrs by glucose oxidase method relative to control; assay type: cell-based; procedure, shortened: as §1

O=C(O)C1CCc2c(c3cc(OCc4ccccc4)ccc3n2Cc2ccccc2)C1 (centres undefined)
Activity [1]: 30.4%

O=C(O)C1CCc2c(c3cc(OCc4ccccc4)ccc3n2C(=O)c2ccc(Cl)cc2)C1 (single isomer, unassigned; (-))
Activity [2]: Active
Activity [3]: 35.6%
Activity [4]: Active
Activity [5]: Dose-dependent effect
Activity [6]: 12.9%
Activity [1]: 76.4 to 85.5%

Cc1nc(C)c(COc2ccc3c(c2)c2c(n3C(=O)c3ccc(Cl)cc3)CCC(C(=O)O)C2)nc1C (centres undefined)
Activity [2]: Active
Activity [4]: Active
Activity [1]: 47.5%

Cc1ccc(Cn2c3c(c4cc(OCc5ccccc5)ccc42)CC(C(=O)O)CC3)cc1 (centres undefined)
Activity [1]: 42.2%

O=C(O)C1CCc2c(c3cc(OCc4ccccc4)ccc3n2Cc2ccc(F)cc2)C1 (centres undefined)
Activity [1]: 34.3%

O=C(O)C1CCc2c(c3cc(OCc4ccccc4)ccc3n2C(=O)c2ccc(Cl)cc2)C1 (stereo in doubt; (+)-7a)
Activity [2]: Active
Activity [3]: 27.3%
Activity [4]: Active
Activity [5]: Dose-dependent effect
Activity [6]: 1.79%
Activity [1]: 55.3 to 60.6%

O=C(O)C1CCc2c(c3cc(OCc4ccccn4)ccc3n2C(=O)c2ccc(Cl)cc2)C1 (centres undefined)
Activity [1]: 47.5%

N#Cc1ccc(COc2ccc3c(c2)c2c(n3C(=O)c3ccc(Cl)cc3)CCC(C(=O)O)C2)cc1 (centres undefined)
Activity [2]: Active
Activity [3]: 26.8%
Activity [4]: Active
Activity [5]: Dose-dependent effect
Activity [6]: 9.65%
Activity [1]: 50.2 to 72.8%

O=C(O)C1CCc2c(c3cc(OCc4ccccc4)ccc3n2C(=O)c2ccc(F)cc2)C1 (centres undefined)
Activity [1]: 75.2%

O=C(O)C1CCc2c(c3cc(OCc4ccccc4)ccc3n2C(=O)c2ccc(Cl)cc2)C1 (stereo in doubt; 7a) [listing 1 of 2 here]
Activity [2]: Active
Activity [3]: 30.2%
Activity [4]: Active
Activity [5]: Dose-dependent effect
Activity [6]: 15.5%
Activity [1]: 72.9 to 82.5%

O=C(O)C1CCc2c(c3cc4c(cc3n2S(=O)(=O)c2ccc(Cl)cc2)OCO4)C1 (centres undefined)
Activity [1]: 47.5%

COc1ccc(S(=O)(=O)n2c3c(c4cc5c(cc42)OCO5)CC(C(=O)O)CC3)cc1 (centres undefined)
Activity [1]: 40.3%

O=C(O)C1CCc2c(c3cc(OCc4ccc(F)cc4)ccc3n2C(=O)c2ccc(Cl)cc2)C1 (centres undefined)
Activity [3]: 20.1%
Activity [5]: Dose-dependent effect
Activity [6]: 0.11%
Activity [1]: 53.4 to 68.8%

O=C(O)C1CCc2[nH]c3ccc(OCc4ccccc4)cc3c2C1 (centres undefined)
Activity [2]: Active
Activity [3]: 37.2%
Activity [4]: Active
Activity [5]: Dose-dependent effect
Activity [6]: 29%
Activity [1]: 48.4 to 52.3%

COc1ccc(S(=O)(=O)n2c3c(c4cc(OCc5ccccc5)ccc42)CC(C(=O)O)CC3)cc1 (centres undefined)
Activity [1]: 60.3%

O=C(O)C1CCc2c(c3cc(OCc4ccccc4)ccc3n2Cc2ccc(Cl)cc2)C1 (centres undefined)
Activity [1]: 32.7%

CCc1ccc(CCOc2ccc(CC3SC(=O)NC3=O)cc2)nc1 (centres undefined) [PIOGLITAZONE]
Activity [7]: 21.9%
Activity [8]: 37.1%
Activity [9]: 34.5%
Activity [10]: 37.4%
Activity [11]: 7.89 mM
Activity [12]: 16.3%
Activity [13]: 0.51 mM

O=C(O)C1CCc2c(c3cc4c(cc3n2C(=O)c2ccc(Cl)cc2)OCO4)C1 (centres undefined)
Activity [1]: 55.1%

COc1ccc2c(c1)c1c(n2C(=O)c2ccc(Cl)cc2)CCC(C(=O)O)C1 (centres undefined)
Activity [1]: 50.5%

Cc1c(CC(=O)O)c2cc(OCc3ccccc3)ccc2n1C(=O)c1ccc(Cl)cc1
Activity [7]: 32.9%
Activity [8]: 25.7%
Activity [9]: 30.3%
Activity [10]: 13.5%
Activity [11]: 7.78 mM
Activity [12]: 8.5%
Activity [13]: 0.79 mM

O=C(O)C1CCc2c(c3cc(OCc4ccccc4)ccc3n2C(=O)c2ccc(Cl)cc2)C1 (stereo in doubt; 7a) [listing 2 of 2 here]
CL [14]: 1.2 mL/min/kg
AUC(0-inf) [15]: 71000 ng·h/mL
Activity [7]: 30.6%
Cmax [16]: 2320 ng/mL
bioavailability [17]: 20.2%
Tmax [18]: 7.83 h
Activity [8]: 29.3%
t1/2 [19]: 6.46 h
Activity [9]: 19.6%
AUC(0-inf) [20]: 48300 ng·h/mL
Activity [10]: 28%
Activity [11]: 6.93 mM
Activity [12]: 10.4%
t1/2 [21]: 7.2 h
AUC(0-t) [22]: 32000 ng·h/mL
Activity [13]: 0.54 mM
Ratio [23]: 2
Vd [24]: 2.7 L/kg
AUC(0-t) [25]: 39600 ng·h/mL
Vd [26]: 9.98 L/kg
CL [27]: 7.5 mL/min/kg

CN(C)C(=N)NC(=N)N
Activity [28]: 60.4 to 63.7%

O=C(O)c1ccccc1-c1ccc(Cn2c3c(c4cc(OCc5ccccc5)ccc42)CC(C(=O)O)CC3)cc1 (centres undefined)
Activity [1]: 27.5%

O=C(O)C1CCc2c(c3cc(OCc4ccccc4)ccc3n2S(=O)(=O)c2ccc(Cl)cc2)C1 (centres undefined)
Activity [7]: 15.5%
Activity [8]: 28.9%
Activity [9]: 16.3%
Activity [10]: 14.3%
Activity [11]: 6.91 mM
Activity [12]: 3.7%
Activity [13]: 0.99 mM
Activity [1]: 64.5%

CC(Oc1ccc2c(c1)c1c(n2C(=O)c2ccc(Cl)cc2)CCC(C(=O)O)C1)c1ccccc1 (centres undefined)
Activity [2]: Active
Activity [3]: 32.2%
Activity [4]: Active
Activity [5]: Dose-dependent effect
Activity [6]: 4.89%
Activity [1]: 62.1 to 68.7%
